In ChEMBL document CHEMBL1153722, “Design, synthesis, and characterization of peptide-based rab geranylgeranyl transferase inhibitors” (J Med Chem, 2009):
Peptide text beside a SMILES is read from it. * marks the point of attachment. Hydrocinnamoyl = O=C(CCc1ccccc1)*; Palmitoyl = CCCCCCCCCCCCCCCC(=O)*; Myristoyl = CCCCCCCCCCCCCC(=O)*; Undecanoyl = CCCCCCCCCCC(=O)*; Nicotinoyl = O=C(c1cccnc1)*; Morpholide = C1CN(*)CCO1; Cbz = O=C(OCc1ccccc1)*; NHBn = c1ccc(CN*)cc1; NHNH2 = NN*

Species on record: Rattus norvegicus
Test: Inhibition of rat recombinant Rab geranylgeranyltransferase at 100 uM in presence of canine Rab7 and rat REP1 NBD-FPP based continuous fluorimetric assay
Method in brief: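 Continuous fluorometric assay in 96/384-well format: 3 μM Rab7, 3 μM REP1, 9 μM NBD-FPP and 400 nM RabGGTase, with or without inhibitor. […] IC50 was calculated from three independent measurements.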

Row | Compound | inhibition
1 | CCCCCCCCCCCCCCCC(=O)N[C@@H](Cc1ccc(O)cc1)C(=O)N[C@@H](Cc1ccc(O)cc1)C(=O)N[C@@H](Cc1ccc(O)cc1)C(=O)O (Palmitoyl-Tyr-Tyr-Tyr-OH) | 93%
2 | C[C@H](NC(=O)c1coc(-c2ccccc2)n1)C(=O)NCC(=O)N[C@@H](Cc1ccc(O)cc1)C(=O)Nc1ccc(F)cc1F | 83%
3 | O=C(CNC(=O)[C@H](Cc1c[nH]cn1)NC(=O)OCc1ccccc1)N[C@@H](Cc1ccc(O)cc1)C(=O)O (Cbz-His-Gly-Tyr-OH) | 75%
4 | CCCCCCCCCCCOc1ccc(C(=O)N[C@@H](Cc2cnc[nH]2)C(=O)N[C@@H](Cc2ccc(O)cc2)C(=O)N[C@@H](Cc2ccccc2)C(=O)NCC(O)CO)cc1 (stereo partly drawn) | 93%
5 | NC(=O)CC[C@H](NC(=O)[C@H](Cc1ccccc1)NC(=O)[C@H](CO)NC(=O)CCc1ccccc1)C(=O)Nc1ccc(F)cc1F | 104%
6 | C[C@H](NC(=O)[C@@H](NC(=O)c1ccc(-c2ccccc2)cc1)[C@@H](C)O)C(=O)N[C@@H](CCC(=O)O)C(N)=O | 82%
7 | O=C(N[C@@H](CO)C(=O)N[C@@H](Cc1ccccc1)C(=O)N[C@@H](CO)C(=O)Nc1ccc(N2CCOCC2)cc1)C(Br)C(Br)c1ccc(F)cc1 (stereo partly drawn) | 70%
8 | O=C(N[C@H](Cc1cnc[nH]1)C(=O)N[C@@H](Cc1ccc(O)cc1)C(=O)N[C@@H](Cc1ccccc1)C(=O)O)OCc1ccc(OCc2ccccc2)cc1 | 47%
9 | CC[C@H](C)[C@H](NC(=O)c1ccc(-c2ccccc2)cc1)C(=O)N[C@@H](C(=O)N[C@@H](CCC(N)=O)C(=O)O)C(C)C | 77%
10 | O=C(/C=C/c1ccccc1)N[C@@H](Cc1ccccc1)C(=O)N[C@@H](Cc1ccccc1)C(=O)N[C@@H](Cc1ccc(O)cc1)C(=O)O | 50%
11 | O=C(CNC(=O)[C@H](Cc1ccc(O)cc1)NC(=O)c1ccc(F)cc1)N[C@@H](Cc1ccc(O)cc1)C(=O)OCCCl | 55%
12 | CC(C)C[C@H](NC(=O)[C@H](CO)NC(=O)[C@H](Cc1ccccc1)NC(=O)c1ccc(-c2ccccc2)cc1)C(=O)OCCCl | 53%
13 | NCCCC[C@H](NC(=O)c1coc(-c2ccccc2)n1)C(=O)NCC(=O)N[C@@H](Cc1ccc(O)cc1)C(=O)O | 100%
14 | NNC(=O)[C@H](CCC(N)=O)NC(=O)[C@H](Cc1ccccc1)NC(=O)[C@H](CO)NC(=O)CCc1ccccc1 (Hydrocinnamoyl-Ser-Phe-Gln-NHNH2) | 104%
15 | O=C(N[C@@H](Cc1ccc(O)cc1)C(=O)N[C@@H](Cc1ccc(O)cc1)C(=O)N[C@@H](Cc1ccc(O)cc1)C(=O)Nc1ccc(F)cc1F)c1ccc(F)cc1F | 97%
16 | CCCCCCCCCCCOc1ccc(C(=O)N[C@@H](Cc2c[nH]cn2)C(=O)N[C@@H](Cc2ccc(O)cc2)C(=O)N[C@@H](Cc2ccccc2)C(=O)Nc2nccs2)cc1 | 76%
17 | O=C(N[C@@H](Cc1ccc(O)cc1)C(=O)N[C@@H](Cc1ccc(O)cc1)C(=O)N[C@@H](Cc1ccc(O)cc1)C(=O)NC1CCCCC1)c1ccc(F)cc1F | 88%
18 | O=C(CNC(=O)[C@@H]1CCCN1C(=O)c1coc(-c2ccccc2)n1)N[C@@H](Cc1ccccc1)C(=O)Nc1ccc(F)cc1F | 89%
19 | COC(=O)[C@H](Cc1ccccc1)NC(=O)CNC(=O)[C@@H]1CCCN1C(=O)/C=C/c1ccccc1 | 89%
20 | CCCCCCCCCCC(=O)N[C@@H](Cc1c[nH]cn1)C(=O)N[C@@H](Cc1c[nH]cn1)C(=O)N[C@@H](CO)C(=O)OC (Undecanoyl-His-His-Ser-OMe) | 77%

Row | Compound | inhibition
21 | NNC(=O)[C@H](CO)NC(=O)CNC(=O)[C@H](CO)NC(=O)CCc1ccccc1 (Hydrocinnamoyl-Ser-Gly-Ser-NHNH2) | 94%
22 | CCCCCCCCCCCOc1ccc(C(=O)N[C@@H](Cc2c[nH]cn2)C(=O)N[C@@H](Cc2c[nH]cn2)C(=O)N[C@@H](Cc2c[nH]cn2)C(=O)NCC(O)CO)cc1 (stereo partly drawn) | 37%
23 | COC(=O)[C@H](CC(C)C)NC(=O)[C@H](COC(C)(C)C)NC(=O)[C@H](Cc1ccccc1)NC(=O)c1ccc(-c2ccccc2)cc1 | 84%
24 | CCCCCCCCCCCOc1ccc(C(=O)N[C@@H](Cc2ccc(O)cc2)C(=O)N[C@@H](Cc2ccc(O)cc2)C(=O)N[C@@H](Cc2ccc(O)cc2)C(=O)OCCN)cc1 | 40%
25 | COc1ccc(C[C@@H](C(=O)N(C)[C@@H](Cc2ccccc2)C(=O)O)N(C)C(=O)[C@@H](Cc2ccc(O)cc2)NC(=O)OCc2ccccc2)cc1 | 25%
26 | O=C(N[C@@H](CO)C(=O)N[C@@H](Cc1ccccc1)C(=O)N[C@@H](CO)C(=O)Nc1ccccc1)C(Br)C(Br)c1ccc(F)cc1 (stereo partly drawn) | 81%
27 | C[C@H](NC(=O)[C@@H](NC(=O)c1ccc(-c2ccccc2)cc1)[C@@H](C)O)C(=O)N[C@@H](CCC(=O)O)C(=O)O | 96%
28 | CCCCCCCCCCCCCC(=O)N[C@@H](Cc1ccc(O)cc1)C(=O)N[C@@H](Cc1ccc(O)cc1)C(=O)N[C@@H](Cc1ccc(O)cc1)C(=O)N1CCOCC1 (Myristoyl-Tyr-Tyr-Tyr-Morpholide) | 95%
29 | CCCCCCCCCCC(=O)N[C@@H](Cc1c[nH]cn1)C(=O)N[C@@H](Cc1ccccc1)C(=O)N[C@@H](Cc1ccc(O)cc1)C(=O)O (Undecanoyl-His-Phe-Tyr-OH) | 70%
30 | C[C@H](NC(=O)[C@@H](NC(=O)c1ccc(-c2ccccc2)cc1)[C@@H](C)O)C(=O)N[C@@H](CCC(N)=O)C(=O)NNc1ccccc1 | 96%
31 | COC(=O)[C@H](Cc1ccc(O)cc1)NC(=O)CNC(=O)[C@H](C)NC(=O)/C=C/c1ccc(F)cc1 | 79%
32 | O=C(CNC(=O)[C@H](Cc1cn(C(c2ccccc2)(c2ccccc2)c2ccccc2)cn1)NC(=O)c1coc(-c2ccccc2)n1)N[C@@H](Cc1cn(C(c2ccccc2)(c2ccccc2)c2ccccc2)cn1)C(=O)O | 95%
33 | CCCCCCCCCCC(=O)N[C@@H](Cc1c[nH]cn1)C(=O)N[C@@H](Cc1c[nH]cn1)C(=O)N[C@@H](Cc1ccc(O)cc1)C(=O)Nc1ccccn1 | 70%
34 | CCCCCCCCCCC(=O)NC(Cc1ccc(O)cc1)C(=O)N[C@@H](Cc1c[nH]cn1)C(=O)N[C@@H](Cc1c[nH]cn1)C(=O)NCC(O)CO (stereo partly drawn) | 89%
35 | O=C(CCc1ccccc1)N[C@@H](CO)C(=O)N[C@@H](Cc1ccccc1)C(=O)N[C@@H](CO)C(=O)Nc1ccc(F)cc1F | 96%
36 | CCCCCCCCCCC(=O)N[C@@H](Cc1ccc(O)cc1)C(=O)N[C@@H](Cc1c[nH]cn1)C(=O)N[C@@H](Cc1c[nH]cn1)C(=O)OC (Undecanoyl-Tyr-His-His-OMe) | 32%
37 | O=C(CCc1ccccc1)N[C@@H](CO)C(=O)NCC(=O)N[C@@H](CO)C(=O)NCc1ccccc1 (Hydrocinnamoyl-Ser-Gly-Ser-NHBn) | 90%
38 | CCCCCCCCCCC(=O)N[C@@H](Cc1c[nH]cn1)C(=O)N[C@@H](Cc1ccccc1)C(=O)N[C@@H](Cc1ccc(O)cc1)C(=O)OC (Undecanoyl-His-Phe-Tyr-OMe) | 68%
39 | CCCCCCCCCCCOc1ccc(C(=O)N[C@@H](Cc2ccc(O)cc2)C(=O)N[C@@H](Cc2ccc(O)cc2)C(=O)N[C@@H](Cc2ccc(O)cc2)C(=O)O)cc1 | 106%
40 | O=C(CCc1ccccc1)N[C@@H](CO)C(=O)N[C@@H](Cc1ccccc1)C(=O)N[C@@H](CO)C(=O)NC1CCCCC1 | 90%

Row | Compound | inhibition
41 | CCCCCCCCCCC(=O)N[C@@H](CC1=NCN=C1)C(=O)N[C@@H](Cc1c[nH]cn1)C(=O)N[C@@H](Cc1ccc(O)cc1)C(=O)Nc1ccccc1N | 74%
42 | CCCCCCCCCCC(=O)N[C@@H](Cc1ccc(O)cc1)C(=O)N[C@@H](Cc1c[nH]cn1)C(=O)N[C@@H](Cc1ccc(O)cc1)C(=O)NOC(C)(C)C | 79%
43 | CC(=O)Nc1cc(C(=O)N2CCC[C@@H]2C(=O)N[C@@H](C(=O)N[C@@H](CCC(N)=O)C(=O)NN)C(C)C)ccc1[N+](=O)[O-] | 77%
44 | O=C(/C=C/c1ccc(F)cc1)N[C@@H](CO)C(=O)N[C@@H](Cc1ccccc1)C(=O)N[C@@H](CO)C(=O)Nc1ccc(N2CCOCC2)cc1 | 79%
45 | CCCCCCCCCCCOc1ccc(C(=O)N[C@@H](Cc2c[nH]cn2)C(=O)N[C@@H](Cc2ccc(O)cc2)C(=O)N[C@@H](Cc2ccccc2)C(=O)N(C)CCc2ccccn2)cc1 | 101%
46 | O=C(CNC(=O)[C@H](Cc1ccc(O)cc1)NC(=O)c1coc(-c2ccccc2)n1)N[C@@H](Cc1c[nH]c2ccccc12)C(=O)O | 59%
47 | CCCCCCCCCCCOc1ccc(C(=O)N[C@@H](Cc2c[nH]cn2)C(=O)N[C@@H](Cc2ccc(O)cc2)C(=O)N[C@@H](Cc2ccccc2)C(N)=O)cc1 | 81%
48 | CC[C@H](C)[C@H](NC(=O)c1ccc(-c2ccccc2)cc1)C(=O)N[C@@H](C(=O)N[C@@H](CCC(N)=O)C(N)=O)C(C)C | 89%
49 | O=C(CNC(=O)[C@H](Cc1c[nH]cn1)NC(=O)OCc1ccccc1)N[C@@H](Cc1ccc(O)cc1)C(=O)c1nc2ccccc2[nH]1 | 66%
50 | O=C(/C=C/c1ccccc1)N[C@@H](Cc1ccccc1)C(=O)N[C@@H](Cc1ccccc1)C(=O)N[C@@H](Cc1ccc(O)cc1)C(=O)NC1CCCCC1 | 71%
51 | O=C(/C=C/c1ccc(F)cc1)N[C@@H](CO)C(=O)N[C@@H](Cc1ccccc1)C(=O)N[C@@H](CO)C(=O)Nc1ccccc1 | 73%
52 | CCCCCCCCCCCOc1ccc(C(=O)N[C@@H](Cc2ccc(O)cc2)C(=O)N[C@@H](Cc2ccc(O)cc2)C(=O)N[C@@H](Cc2ccc(O)cc2)C(=O)Nc2ccccn2)cc1 | 72%
53 | COC(=O)[C@H](CO)NC(=O)CNC(=O)[C@H](Cc1ccccc1)NC(=O)c1coc(-c2ccccc2)n1 | 115%
54 | O=C(CNC(=O)[C@H](Cc1c[nH]cn1)NC(=O)OCc1ccccc1)N[C@@H](Cc1ccc(O)cc1)C(=O)NCCCn1ccnc1 | 85%
55 | CC[C@H](C)[C@H](NC(=O)[C@H](Cc1ccccc1)NC(=O)c1cccnc1)C(=O)N[C@@H](CCCNC(=N)N)C(=O)OC (Nicotinoyl-Phe-Ile-Arg-OMe) | 105%
56 | C=CCOC(=O)[C@H](Cc1cn(C(c2ccccc2)(c2ccccc2)c2ccccc2)cn1)NC(=O)[C@H](Cc1ccccc1)NC(=O)CNC(=O)c1coc(-c2ccccc2)n1 | 55%
57 | COC(=O)[C@H](CC(C)C)NC(=O)[C@H](CO)NC(=O)[C@H](Cc1ccccc1)NC(=O)/C=C/c1ccc(F)cc1 | 57%
58 | CCCCCCCCCCCCCCCC(=O)N[C@@H](Cc1ccc(O)cc1)C(=O)N[C@@H](Cc1ccc(O)cc1)C(=O)N[C@@H](Cc1ccc(O)cc1)C(=O)Nc1nccs1 | 83%
